Screening results (PubChem)
Compounds with a hit are over-represented: about 3.5% of the library has one in this group of screens.
RGS4 pot = potentiators or activators of RGS4; AID 463111; HEK293 M3R/inducible RGS4, carbachol calcium flux Fluo4; hits give low values; 310,000 tested, 0.92% active; B-score at 10 µM;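 active = B-score of the integrated calcium signal more than 4 SD below the library mean, with starting fluorescence not abnormally high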;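 note: negative B-score means reduced calcium response which marks RGS4 activation or potentiation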
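Material: Inducible-RGS4 HEK293 cells carrying M3 receptor; also added: carbachol at ECmax as muscarinic agonist stimulus; incubation: compound preincubation 20 min at room temperature before agonist; signal: Fluo4-AM (2 µM) calcium-flux fluorescence, kinetic read; measure: integrated calcium ratio converted to B score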
MrgX1 agonist = activates human MrgX1 receptor signaling | Q96LB2 | MrgX1-HEK293 cells, Fluo-4 calcium fluorescence, agonist mode; hits give high values | B-score at 10 µM | 310,000 tested, 0.44% active | AID 588627;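 active = calcium response B-score plate-corrected fluorescence ratio at least 3 library SD, with starting fluorescence B-score inside 5 SD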
Target sequence (Q96LB2 whole entry, looked up): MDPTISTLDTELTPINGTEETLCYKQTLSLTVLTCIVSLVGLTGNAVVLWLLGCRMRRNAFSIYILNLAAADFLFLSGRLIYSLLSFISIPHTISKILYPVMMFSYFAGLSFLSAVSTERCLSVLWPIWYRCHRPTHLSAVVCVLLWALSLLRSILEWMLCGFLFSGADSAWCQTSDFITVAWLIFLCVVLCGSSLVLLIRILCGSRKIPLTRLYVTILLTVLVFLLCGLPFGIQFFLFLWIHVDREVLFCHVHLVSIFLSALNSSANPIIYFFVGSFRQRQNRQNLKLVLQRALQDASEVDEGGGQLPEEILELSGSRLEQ
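Material – MrgX1-expressing HEK293 cells · Input – 15,000 cells seeded per well · Dosing – compound as first of three additions · Times – overnight seeding, then 1 h dark dye loading · Measured by – kinetic Fluo-4 NW fluorescence of intracellular calcium · Read-out – B-scored fluorescence response ratio · Benchmarks – positive and negative control wells on each plate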
MrgX1 allo act = allosterically activates human MrgX1 receptor signaling; B-score at 10 µM; 310,000 tested, 0.63% active; MrgX1-HEK293, Fluo-4 calcium flux, FDSS; hits give high values; AID 588675;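 active = plate-corrected calcium response at least 3 library SD above typical, normal starting fluorescence, not activating the receptor alone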;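 note: compound read alongside a low EC10 to EC30 dose of BAM8-22 agonist; peak minus trough fluorescence over baseline measured at the second addition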
MrgX1 antagonist = human MrgX1 receptor antagonism, primary screen | 310,000 tested, 1.3% active | B-score at 10 µM | MRGX1-HEK293 calcium flux, Fluo-4, BAM8-22 antagonism; hits give low values | Q96LB2;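 active = calcium-response B-score plate-corrected more than 3 library SD below zero, starting fluorescence within 5 deviations, no agonist response on first addition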;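 note: peak minus trough fluorescence over baseline after final BAM8-22 challenge near maximal dose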
RGS4 inh = human RGS4 inhibition. P49798. HEK293 M3R/RGS4 inducible, Fluo-4 calcium flux; hits give high values; triggered by carbachol at its EC20. B-score at 10 µM. 310,000 tested, 0.45% active. AID 463165;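 active = B-score, a plate-corrected calcium signal, over three deviations above library mean, with baseline fluorescence within five deviations of library mean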;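 note: RGS4 expression induced by doxycycline in cells with stable M3 receptor; B-score is computed from the integrated fluorescence ratio over baseline after carbachol; higher B-score means a larger calcium signal and so more RGS4 inhibition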
Target sequence (P49798 whole entry, looked up): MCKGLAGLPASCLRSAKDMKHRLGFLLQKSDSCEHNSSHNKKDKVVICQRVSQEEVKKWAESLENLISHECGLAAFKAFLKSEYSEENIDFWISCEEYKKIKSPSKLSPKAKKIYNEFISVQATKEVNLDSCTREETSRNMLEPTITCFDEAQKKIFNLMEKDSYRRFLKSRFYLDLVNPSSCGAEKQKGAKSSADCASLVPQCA
* hit, by the source's call; i = inactive; x = not tested or not shown.

SMILES	RGS4 pot	MrgX1 agonist	MrgX1 allo act	MrgX1 antagonist	RGS4 inh
O=C(CCOc1ccccc1)Nc1ccccc1[N+](=O)[O-]	i	i	i	-5.41*	i
CCN1Cc2c(/C=C/c3ccccc3)nc3ccc(OC)cc3c2N(c2cccc(Cl)c2)C1	i	i	i	i	i
CCOC(=O)C(=Cc1ccc(F)cc1)C(=O)OCC	i	i	7.52*	i	i
COc1ccc(C(=O)NNC(=S)NC(=O)c2ccc(F)cc2)cc1Br	i	i	i	i	i
CCCC(C)NC(=O)CN1C(=O)c2cccc3cccc1c23 (configuration not stated)	i	i	i	i	i
O=C(O)c1ccc(N2C(=O)/C(=C/c3ccc(-c4ccc([N+](=O)[O-])cc4)o3)C=C2c2ccccc2)cc1	-6.96*	i	i	i	i
Cc1ccc(S(=O)(=O)N(CC(=O)N2CCCCCC2)c2ccccc2)cc1	i	i	i	i	i
CCOC(=O)C1(CCCc2ccccc2)CCN(C(=O)CN2CCOC2=O)CC1	i	i	7.26*	i	i
Cc1ccc(C2CC(=O)NC(SCc3ccccc3)=C2C#N)o1 (configuration not stated)	i	29.6*	i	i	i
CCOc1ccc(NC(=O)CCCNC(=O)Cn2cnc3sc(C)c(C)c3c2=O)cc1	i	i	i	i	i
CN(C)c1ccc(-c2n(C)c3ccccc3[n+]2C)cc1	i	i	i	-8.75*	i
Cc1nccn1CC(=O)N/N=C/c1cc(Br)cs1	i	i	i	-5.26*	i
CCOCCCNc1nc2c(C)cccn2c(=O)c1/C=C1\SC(=S)N(C(C)CC)C1=O (configuration not stated)	i	i	i	-15.2*	i
COc1ccc(CNC(=O)COc2cc(=O)n(C)c3ccccc23)cc1	i	i	i	i	i
COc1ccc(-c2nn(-c3ccccc3)cc2/C=N/NC(=O)c2ccc(Br)o2)cc1	-8.11*	i	i	i	i
CC(OCCN1CCCC1)(c1ccc(F)cc1)c1ccc(F)cc1	-7.49*	i	i	i	i
CCCCCCCCn1ccc(=N)cc1	i	i	i	i	i
Cc1ccc(C(=O)c2oc3ccccc3c2NC(=O)c2cc(-c3cc(C)ccc3O)n[nH]2)cc1	i	i	i	-5.16*	i
O=C1CCC2S/C(=C/Nc3ccc(C(F)(F)F)cc3)C(=O)N12 (configuration not stated)	i	i	i	-4.82*	i
CC1Sc2ccc(S(=O)(=O)N3CCC(C(=O)NCc4ccccc4)CC3)cc2NC1=O (configuration not stated)	i	i	i	i	i
CCCOC(=O)c1ccc(Oc2cn[nH]c2-c2ccc(OC)cc2O)cc1	-7.53*	i	i	i	i
COc1cccc(-c2nn(-c3ccccc3)cc2C(=O)O)c1	i	i	i	i	i
CC1(C(=O)NNC(=S)NCc2ccco2)CC1(Cl)Cl (configuration not stated)	i	i	i	-4.73*	i
Cc1cc(Br)ccc1OCCCCN1CCCCC1	-7.05*	i	i	i	i
COc1ccc(OC)c2sc(N(CCCN(C)C)C(=O)c3ccc(S(=O)(=O)N4CCc5ccccc5C4)cc3)nc12	-10.1*	i	i	-6.15*	i
SMILES	RGS4 pot	MrgX1 agonist	MrgX1 allo act	MrgX1 antagonist	RGS4 inh
CCN=C1S/C(=C\c2ccc(-c3cccc(C(=O)O)c3)o2)C(=O)N1CC	i	i	i	i	i
Cc1ccc(-n2c(SCC(=O)N3CCCC3)nc3c(c2=O)SCC3)cc1	i	i	i	-4.86*	i
Cc1ccc(C(=O)Nc2cccc(C(F)(F)F)c2)cc1NC(=O)c1csc(-c2ccncc2)n1	i	i	i	i	i
COc1ccc(OCC(=O)NNC(=S)NC(=O)c2ccc([N+](=O)[O-])cc2)cc1	i	i	i	i	i
NC(N)=NC(=O)c1nc(Cl)c(N2CCCCCC2)nc1N	x	57.4*	i	i	x
O=C(/C=C/c1ccc([N+](=O)[O-])s1)N1CCCC1	i	i	i	-4.61*	i
N#C/C(=C\c1ccc(O)c(O)c1)S(=O)(=O)c1ccccc1	i	i	13.7*	i	i
COc1ccc(Cl)cc1C(=O)NNC(=S)NC(=O)c1ccc(F)c(F)c1	i	i	i	-5.88*	i
CCc1nc(C)ccc1OCC(=O)N1CCc2c([nH]c3ccccc23)C1c1ccccn1 (configuration not stated)	i	i	i	i	i
CC1=C(C)CS(=O)N(S(=O)(=O)c2ccccc2)C1 (configuration not stated)	i	i	i	i	i
COCCN(C(=O)Cc1cccs1)C(C(=O)NCc1ccc(OC)cc1)c1ccc(C(C)C)cc1 (configuration not stated)	-6.99*	i	i	i	i
CC1CCN(c2oc(-c3ccc(F)cc3)nc2C#N)CC1	i	i	i	i	i
Cc1cccc2c1NC(=O)C2(O)N1CCCC(C)C1 (configuration not stated)	i	i	i	i	i
CCS(=O)CC(=O)Nc1c(-c2ccccc2)oc2ccccc2c1=O (configuration not stated)	i	i	i	i	i
Nc1nonc1NC(=O)NN=C1CCCCC1	i	i	i	-5.88*	i
Oc1ccc(-c2nc3ccc4ccccc4c3c3c2CCC3)cc1O	i	i	i	i	i
Cc1cc2nc(CO)[nH]c2cc1C	i	i	i	i	i
O=C(N/N=C/c1ccc([N+](=O)[O-])s1)c1ccccc1Br	i	i	i	-5.31*	i
CCC(C)N1C(=O)/C(=C/c2c(NCCCOC(C)C)nc3c(C)cccn3c2=O)SC1=S (configuration not stated)	x	i	i	-11.1*	x
COc1ccc(CNC(=O)CN(C(=O)c2snc(C(N)=O)c2N)c2ccccc2F)cc1	i	i	6.49*	i	i
O=C(N/N=C/c1ccc(Cl)cc1)c1cc(-c2cccnc2)nc2ccccc12	i	i	i	i	i
